Bioassay records (PubChem)
In the library only some 4.8% were active in any assay of this set; here they are far more common.
697 NFkB inh = inhibitors of PMA/ionomycin-induced NF-kB reporter, 697 cells, primary screen, B-cell NF-kB inhibitor project, cell-based, luminescence, uHTS; 697 B-cell NF-kB luciferase reporter, 16 h; inhibition, % at 4 µM; 0.33% of 330,000 active; AID 435022, 2010; in the data active = inhibition above about 35%
HSF1 activator = HSF-1 activators, primary screen, NIH3T3-HGL cells, MG132 stress, luminescence, single point. NIH3T3-HGL HSF-1 luciferase reporter, 8 h; 100% = twice DMSO control signal. activation, % at 9 µM. 1.7% of 300,000 active. AID 504408, 2011;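 active = mean replicate activation of at least 50% with a set share of replicates each reaching 50%; inconclusive = only one of those two conditions met; inactive = mean below 50% and too few replicates reaching it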
GPR7 antag = GPR7 receptor antagonists, primary screen, cell-based, fluorescence, single concentration | Neuropeptides B/W receptor type 1 (Homo sapiens), P48145 | GPR7-expressing cells, fluorescence antagonist assay | inhibition, % at 4.4 µM | 1.1% of 290,000 active; in the data active = inhibition above about 16%, passing the limit was not always enough;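 note: cells stimulated with the agonist NPW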
Target sequence (P48145 whole entry, looked up): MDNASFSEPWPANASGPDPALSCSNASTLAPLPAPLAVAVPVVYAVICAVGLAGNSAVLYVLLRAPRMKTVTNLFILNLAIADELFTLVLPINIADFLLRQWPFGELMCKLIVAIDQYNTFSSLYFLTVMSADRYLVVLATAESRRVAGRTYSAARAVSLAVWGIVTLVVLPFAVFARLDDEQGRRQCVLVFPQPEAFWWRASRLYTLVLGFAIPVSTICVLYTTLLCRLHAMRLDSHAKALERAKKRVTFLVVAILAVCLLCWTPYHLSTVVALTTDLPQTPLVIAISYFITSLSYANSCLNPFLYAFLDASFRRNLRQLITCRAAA
Jurkat NFkB inh = inhibitors of induced NF-kB luciferase reporter, primary screen, TCR NF-kB activation inhibitor project, cell-based, luminescence, uHTS. Jurkat, PMA/ionomycin-induced NF-kB luciferase reporter. inhibition, % at 4 µM. 0.53% of 330,000 active. AID 435003, 2010; in the data active = inhibition above about 50%
HSF1 inh = HSF1 inhibitors in luciferase reporter cells, primary screen, cell-based, NIH3T3, luminescence | 0.77% of 300,000 active | NIH3T3-HGL HSE-luciferase, MG132-induced, luminescence 8 h; stronger effect = lower value | activity change, negative = inhibition, % at 7.5 µM (by protocol);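 active = more than half of replicate wells show activity change below -50%, luminescence cut by over half; inconclusive = some wells, but at most half, below -50%; inactive = no replicate well below -50%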;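 note: luciferase reports HSF-1 transcriptional activity via heat shock element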
T cruzi inh = inhibitors of intracellular T. cruzi growth, primary screen, luminescence, NIH3T3 host cells. 1.4% of 300,000 active. T. cruzi beta-gal in NIH3T3, 90 h. inhibition, % (test concentration not listed);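 active = mean inhibition across valid replicates above about 55%, limit read from the data; inconclusive = mean below that limit but half or more replicates reach it; inactive = mean below it, under half of replicates reach it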;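 note: signal also drops with host cell toxicity which is not excluded here; higher percent means less beta-gal luminescence so fewer parasites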
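System: NIH/3T3 fibroblasts plus reporter T. cruzi. Medium: DMEM plus 2% FBS. Probe or stimulus: 5000 reporter trypomastigotes per well. Compound: single 50 nL compound addition per well in DMSO. Incubation: co-culture of at least 90 h after 3 h attachment. Detection: GalScreen β-gal luminescence, detergent lysis, 60 min. Evaluation: parasite load inhibition, %.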
Large screens that a line does not name were inactive.

COc1ccc(CCNC(=O)COc2ccc(N(C)S(=O)(=O)c3ccc(C)cc3)cc2)cc1	HSF1 activator 53
CC(Oc1ccccc1)C(=O)Nc1ccc(C(N)=O)cc1 (stereo not given)	none
Nc1ccc2nc(-c3ccccn3)[nH]c2c1	HSF1 inh -57
CC(Oc1ccccc1)C(=O)N=Nc1c(O)[nH]c2ccc(Br)cc12 (stereo not given)	HSF1 activator 70.0
CCOc1ccc(C(=O)N(Cc2ccc(OC)cc2)Cc2cc3cc(OC)ccc3[nH]c2=O)cc1	HSF1 activator 64.8
O=C(NCCN1Cc2ccccc2C1=O)c1cccs1	HSF1 activator 61.5
Cc1cc(/C=C(/C#N)C(=O)Nc2ccccc2)c(C)n1-c1cccnc1	none
CCOC(=O)c1cnc2ccc(C)cc2c1Sc1ccc(F)cc1	HSF1 activator 60
COc1cc(C2CC(=O)Nc3cc(C)c(C)cc32)cc(OC)c1OC (stereo not given)	none
O=C(Nc1ccc2c(c1)OCCO2)c1ccc(Cl)c([N+](=O)[O-])c1	none
CC1CCCC(NC(=O)c2ccc3c(c2)NC(=O)CS3)C1C (stereo not given)	none
Cc1c(Cl)ccc2sc(NC(=O)C3CC3)nc12	none
N=c1c2c(-c3ccccc3)c(-c3ccccc3)n(Cc3ccco3)c2ncn1CCCN1CCOCC1	HSF1 activator 102.4, T cruzi inh 91.7
CC1(c2cc([N+](=O)[O-])cc([N+](=O)[O-])c2)CC(C)(C)N(C(=O)c2ccccc2)c2ccccc21 (stereo not given)	T cruzi inh 67.0
Clc1ccc2nc(N3CCCCC3)sc2c1	HSF1 activator 55.5
C(=C/c1ccnc2nc(SC/C=C/c3ccccc3)nn12)/c1ccccc1	HSF1 activator 100.7
Cc1ccc(NC(=O)c2cc(=O)[nH]c3ccccc23)cc1	none
O=C(Nc1ncc(S(=O)(=O)c2ccc([N+](=O)[O-])cc2)s1)c1cccc2ccccc12	T cruzi inh 57.8
CCOC(=O)c1sc(-c2ccccc2)cc1NC(=O)Nc1ccccc1	T cruzi inh 55 (no result: 697 NFkB inh, Jurkat NFkB inh)
Cc1ccc2nc(-c3cccc(N)c3)oc2c1	none
O=c1c2ccccc2nc(COc2ccccc2)n1/N=C/c1ccc(O)cc1O	T cruzi inh 56.6
CCOc1ccc(N2CC(C(=O)NC3CCCCCC3)CC2=O)cc1 (stereo not given)	none
COc1cccc(C2CC(c3ccccc3Cl)n3nc(N)nc3N2)c1 (stereo not given)	none
CC(C)[C@H](NC(=O)c1ccccc1)C(=O)OCC(=O)Nc1ccc(S(=O)(=O)N2CCOCC2)cc1	none (no result: HSF1 activator, GPR7 antag, HSF1 inh, T cruzi inh)
COc1ccc(-c2cn3ccccc3n2)cc1	none (no result: HSF1 activator, HSF1 inh)
CCCc1cc(=O)oc2c3c(c4c(c12)OC(C)(C)C=C4)OC(C)C(C)C3O (stereo not given)	T cruzi inh 54.8
CN(C(=O)COC(=O)c1ccc[nH]c1=O)C1CCCCC1	none
COc1ccccc1CN1CC(C(=O)NCCc2ncccc2C)CCC1=O (stereo not given)	HSF1 activator 79.0
CCOc1ccc(NC(=O)c2cccnc2SC)cc1	none
CC(Nc1nc(-c2ccncc2)nc2ccccc12)c1ccccc1 (stereo not given)	T cruzi inh 61.3
O=C(COC(=O)CNC(=O)C1CCCCC1)Nc1ccc(Cl)cc1F	none
CC1(C)CC(=O)C(C=Nc2ccncc2)=C(O)C1	none
COc1cccc(OC)c1OCCCc1c(C)n[nH]c1C	GPR7 antag 16
Cc1ccc(/C=C/c2ccc3cccc(O)c3n2)s1	HSF1 activator 85
O=C(NCc1ccccc1)c1cc2ccc(O)cc2oc1=O	none
CCOC(=O)c1[nH]c(C)c(C(=O)Nc2ccc(F)cc2)c1C	HSF1 activator 57
CCCCN(C)CCCNC(=O)c1ccc2c(c1)N(CC)C(=O)c1ccccc1S2=O (stereo not given)	T cruzi inh 60.7
O=C(c1c[nH]c2ccccc12)C(Cl)c1ccccc1 (stereo not given)	none
CCOc1cc(CN2CCCC(CNC(=O)c3ccc(F)cc3)C2)ccc1OC (stereo not given)	T cruzi inh 60.6
CC1CC(=O)Nc2cc([N+](=O)[O-])ccc2N1 (stereo not given)	HSF1 inh -89
